# How the values were obtained:
# MCF7 = test: Cytotoxicity against human MCF7 cells assessed as reduction in cell viability after 48 hrs by SRB colorimetric assay; assay type: functional, cell-based; conditions: MCF7, 48 h
# Outline: (§1)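 MCF-7 from ATCC and its stepwise ADR-selected resistant subline, grown in RPMI-1640 with 10% FBS and penicillin/streptomycin at 37 °C, 5% CO2. 1 × 10^4 cells/well exposed to graded compound concentrations for 48 h. Cells fixed with 10% TCA, stained with 0.4% SRB in 1% acetic acid, dye extracted with 10 mM Tris base, OD read at 490 nm. Taxol positive control.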
# [1] = Cytotoxicity against human MCF7/ADR cells assessed as reduction in cell viability after 48 hrs by SRB colorimetric assay; assay type: functional, cell-based; conditions: NCI/ADR-RES; outline: as §1
# [2] = biological target: T1, ATP-dependent translocase ABCB1 (Homo sapiens, UniProt P08183); test: Inhibition of P-gp in human MCF7/ADR cells assessed as reversal of multidrug resistance by measuring relative enhancement intensity for adriamycin-induced cytotoxicity at 10 uM after 48 hrs by SRB colorimetric assay; assay type: cell-based; set-up: scale not given: the % may be the effect or the level left; conditions: nci/adr-res
# T1 sequence (P08183 whole entry): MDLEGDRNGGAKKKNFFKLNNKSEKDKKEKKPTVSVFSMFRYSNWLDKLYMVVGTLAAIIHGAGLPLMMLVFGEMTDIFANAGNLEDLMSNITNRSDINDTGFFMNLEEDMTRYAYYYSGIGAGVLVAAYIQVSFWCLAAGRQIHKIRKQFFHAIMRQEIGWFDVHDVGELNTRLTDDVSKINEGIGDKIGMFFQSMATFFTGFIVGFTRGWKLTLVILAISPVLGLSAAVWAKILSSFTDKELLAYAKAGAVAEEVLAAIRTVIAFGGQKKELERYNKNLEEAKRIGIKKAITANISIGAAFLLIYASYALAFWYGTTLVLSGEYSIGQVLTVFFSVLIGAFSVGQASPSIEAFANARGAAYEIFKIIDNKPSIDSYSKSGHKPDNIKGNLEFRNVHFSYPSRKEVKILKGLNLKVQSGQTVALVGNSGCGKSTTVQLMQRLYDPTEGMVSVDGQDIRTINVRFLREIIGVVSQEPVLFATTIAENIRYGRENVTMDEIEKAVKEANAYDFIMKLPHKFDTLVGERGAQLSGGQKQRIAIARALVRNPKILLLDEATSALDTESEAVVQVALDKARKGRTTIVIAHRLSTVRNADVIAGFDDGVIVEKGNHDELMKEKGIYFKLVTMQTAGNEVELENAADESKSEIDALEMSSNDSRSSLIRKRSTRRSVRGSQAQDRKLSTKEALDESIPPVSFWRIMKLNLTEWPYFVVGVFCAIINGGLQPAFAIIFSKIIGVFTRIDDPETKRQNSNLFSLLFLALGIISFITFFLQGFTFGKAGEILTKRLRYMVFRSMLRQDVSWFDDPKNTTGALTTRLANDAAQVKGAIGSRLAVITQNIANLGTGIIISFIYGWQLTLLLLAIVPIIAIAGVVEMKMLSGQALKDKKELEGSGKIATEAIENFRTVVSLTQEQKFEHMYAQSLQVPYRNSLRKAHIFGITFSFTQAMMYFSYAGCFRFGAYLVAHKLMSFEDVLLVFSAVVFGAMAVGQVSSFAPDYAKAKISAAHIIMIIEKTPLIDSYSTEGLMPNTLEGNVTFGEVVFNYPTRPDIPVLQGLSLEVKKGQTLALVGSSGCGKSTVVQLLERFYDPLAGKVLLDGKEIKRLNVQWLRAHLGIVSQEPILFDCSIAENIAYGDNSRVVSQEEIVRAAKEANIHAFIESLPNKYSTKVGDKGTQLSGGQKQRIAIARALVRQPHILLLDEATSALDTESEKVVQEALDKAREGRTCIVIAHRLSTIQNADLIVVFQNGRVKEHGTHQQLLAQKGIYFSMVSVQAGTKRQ
# NCI/ADR-RES = test: Inhibition of P-gp in human MCF7/ADR cells assessed as reversal of multidrug resistance at 10 uM by measuring ratio of EC50(adriamycin)/EC50(adriamycin + compound) after 48 hrs by SRB colorimetric assay; assay type: cell-based
# [3] = Lipophilicity, log P of the compound; assay type: physicochemical; conditions: octanol/water
# [4] = Inhibition of P-gp in human MCF7/ADR cells assessed as reversal of multidrug resistance at 10 uM by measuring EC50 for adriamycin-induced cytotoxicity after 48 hrs by SRB colorimetric assay; conditions: nci/adr-res
# [5] = biological target: T1, ATP-dependent translocase ABCB1; test: Inhibition of P-gp in human MCF7/ADR cells assessed as forward scatter count of cells at 2 uM pre-treated for 1 hr at 37 degC followed by incubation with Rh123 for 1 hr by flow cytometry (reference value: 142.5 No unit); assay type: cell-based; conditions: nci/adr-res
# [6] = biological target: T1, ATP-dependent translocase ABCB1; test: Inhibition of P-gp in human MCF7/ADR cells assessed as forward scatter count of cells at 10 uM pre-treated for 1 hr at 37 degC followed by incubation with Rh123 for 1 hr by flow cytometry (reference value: 142.5 No unit); assay type: cell-based; conditions: nci/adr-res
# [7] = biological target: T1, ATP-dependent translocase ABCB1; test: Inhibition of P-gp in human MCF7/ADR cells assessed as forward scatter count of cells at 20 uM pre-treated for 1 hr at 37 degC followed by incubation with Rh123 for 1 hr by flow cytometry (reference value: 142.5 No unit); assay type: cell-based; conditions: nci/adr-res
# [8] = biological target: T1, ATP-dependent translocase ABCB1; test: Inhibition of P-gp in human MCF7/ADR cells assessed as side scatter count of cells at 2 uM pre-treated for 1 hr at 37 degC followed by incubation with Rh123 for 1 hr by flow cytometry (reference value: 100.6 No unit); assay type: cell-based; conditions: nci/adr-res
# [9] = biological target: T1, ATP-dependent translocase ABCB1; test: Inhibition of P-gp in human MCF7/ADR cells assessed as side scatter count of cells at 10 uM pre-treated for 1 hr at 37 degC followed by incubation with Rh123 for 1 hr by flow cytometry (reference value: 100.6 No unit); assay type: cell-based; conditions: nci/adr-res
# [10] = biological target: T1, ATP-dependent translocase ABCB1; test: Inhibition of P-gp in human MCF7/ADR cells assessed as side scatter count of cells at 20 uM pre-treated for 1 hr at 37 degC followed by incubation with Rh123 for 1 hr by flow cytometry (reference value: 100.6 No unit); assay type: cell-based; conditions: nci/adr-res
# [11] = biological target: T1, ATP-dependent translocase ABCB1; test: Inhibition of P-gp in human MCF7/ADR cells assessed as mean fluorescence intensity of cells at 2 uM pre-treated for 1 hr at 37 degC followed by incubation with Rh123 for 1 hr by flow cytometry (reference value: 108.1 +/- 43.9 No unit); assay type: cell-based; conditions: nci/adr-res
# [12] = biological target: T1, ATP-dependent translocase ABCB1; test: Inhibition of P-gp in human MCF7/ADR cells assessed as mean fluorescence intensity of cells at 10 uM pre-treated for 1 hr at 37 degC followed by incubation with Rh123 for 1 hr by flow cytometry (reference value: 108.1 +/- 43.9 No unit); assay type: cell-based; conditions: nci/adr-res
# [13] = biological target: T1, ATP-dependent translocase ABCB1; test: Inhibition of P-gp in human MCF7/ADR cells assessed as mean fluorescence intensity of cells at 20 uM pre-treated for 1 hr at 37 degC followed by incubation with Rh123 for 1 hr by flow cytometry (reference value: 108.1 +/- 43.9 No unit); assay type: cell-based; conditions: nci/adr-res
# [14] = biological target: T1, ATP-dependent translocase ABCB1; test: Inhibition of P-gp in human MCF7/ADR cells assessed as peak fluorescence intensity of cells at 2 uM pre-treated for 1 hr at 37 degC followed by incubation with Rh123 for 1 hr by flow cytometry (reference value: 87.3 No unit); assay type: cell-based; conditions: nci/adr-res
# [15] = biological target: T1, ATP-dependent translocase ABCB1; test: Inhibition of P-gp in human MCF7/ADR cells assessed as peak fluorescence intensity of cells at 10 uM pre-treated for 1 hr at 37 degC followed by incubation with Rh123 for 1 hr by flow cytometry (reference value: 87.3 No unit); assay type: cell-based; conditions: nci/adr-res
# [16] = biological target: T1, ATP-dependent translocase ABCB1; test: Inhibition of P-gp in human MCF7/ADR cells assessed as peak fluorescence intensity of cells at 20 uM pre-treated for 1 hr at 37 degC followed by incubation with Rh123 for 1 hr by flow cytometry (reference value: 87.3 No unit); assay type: cell-based; conditions: nci/adr-res
# [17] = biological target: T1, ATP-dependent translocase ABCB1; test: Inhibition of P-gp in human MCF7/ADR cells assessed as mean fluorescence intensity of cells pre-treated for 1 hr at 37 degC followed by incubation with Rh123 for 1 hr by flow cytometry; assay type: cell-based; conditions: nci/adr-res
Compound,IC50 (MCF7),IC50 [1],Activity [2],Ratio EC50 (NCI/ADR-RES),logP [3],EC50 [4],Activity [5],Activity [6],Activity [7],Activity [8],Activity [9],Activity [10],Flu intensity [11],Flu intensity [12],Flu intensity [13],Activity [14],Activity [15],Activity [16],inhibition (INH) [17]
C=C1CC[C@H]2[C@@H]([C@@H]3O[C@]4(C[C@H](C)[C@H](OC(C)=O)[C@@H]4[C@H]1OC(C)=O)C(=O)[C@H]3C)C2(C)C,12.7 µM,> 100 µM,13%,10.7,3.4,3.23 µM,–,–,–,–,–,–,–,–,–,–,–,–,–
C=C1CC[C@H]2[C@@H](/C=C(\C)C(=O)[C@@]3(O)C[C@H](C)[C@H](OC(=O)CC)[C@@H]3[C@H]1OC(=O)Cc1cccc3ccccc13)C2(C)C,9.73 µM,75.7 µM,14.4%,28.6,–,–,138.5,137.9,131.4,94.8,101.2,100.9,149.4,167.8,204.6,143.5,188.2,235.8,Dose-dependent effect
COc1ccc(CCN(C)CCCC(C#N)(c2ccc(OC)c(OC)c2)C(C)C)cc1OC (stereo unspecified),–,–,8.4%,7.1,–,–,–,–,137.4,–,–,92.2,–,–,170,–,–,157.1,–
C=C1CC[C@H]2[C@@H](/C=C(\C)C(=O)[C@@]3(O)C[C@H](C)[C@H](OC(=O)c4ccccc4)[C@@H]3[C@H]1OC(=O)c1ccccc1)C2(C)C,13.2 µM,63.8 µM,23.9%,34.4,–,–,146.8,144.5,148.1,102.7,104.4,102,197.5,204.8,204.8,215.4,215.4,196.8,–
C=C1CC[C@H]2[C@@H](/C=C(\C)C(=O)[C@@]3(O)C[C@H](C)[C@H](O)[C@@H]3[C@H]1OC(=O)Cc1cccc3ccccc13)C2(C)C,10.5 µM,33.7 µM,15.5%,16,–,–,134.9,148.5,138.7,96.3,102.2,94.2,141.1,168.1,182.1,131.1,196.8,205.9,–
C=C1CC[C@H]2[C@@H]([C@@H]3O[C@]4(C[C@H](C)[C@H](OC(=O)c5ccccc5)[C@@H]4[C@H]1OC(=O)c1ccccc1)C(=O)[C@H]3C)C2(C)C,34.9 µM,> 100 µM,4.3%,1.7,–,20.49 µM,–,–,–,–,–,–,–,–,–,–,–,–,–
